Screening data as filed in PubChem.
eIF4H inh – human eIF4H binding inhibitors, primary screen, translation initiation inhibitor project, biochemical, uHTS, fluorescence polarization; Eukaryotic translation initiation factor 4H (Homo sapiens), Q15056; eIF4H fluorescence polarization binding assay; inhibition, % at 35 µM; hit rate 0.94% among 290,000; AID 2012, 2009;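 further: calls also rest on retests at 20 µM and on dose response follow-up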
TCR-CD3 inh – inhibitors of human TCR-CD3 interaction, primary screen, biochemical, fluorescence, TAMRA-labeled TCR probe | hit rate 0.37% among 360,000 | inhibition, % at 9.4 µM | T-cell receptor (TCR) | AID 651800, 2012; in the data active means inhibition above about 19%;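 further: recombinant mutant TCR 2C K166C tagged with TAMRA read by polarization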
PABP FP inh – PABP poly(A) RNA binding inhibitors, primary screen, biochemical, fluorescence polarization, uHTS; hit rate 1% among 290,000; calls only at 35 µM; AID 2014, 2009; Polyadenylate-binding protein 1 (Homo sapiens), P11940;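 further: calls also rest on retests at 20 µM and on dose response follow-up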
Target sequence (P11940 whole entry, looked up): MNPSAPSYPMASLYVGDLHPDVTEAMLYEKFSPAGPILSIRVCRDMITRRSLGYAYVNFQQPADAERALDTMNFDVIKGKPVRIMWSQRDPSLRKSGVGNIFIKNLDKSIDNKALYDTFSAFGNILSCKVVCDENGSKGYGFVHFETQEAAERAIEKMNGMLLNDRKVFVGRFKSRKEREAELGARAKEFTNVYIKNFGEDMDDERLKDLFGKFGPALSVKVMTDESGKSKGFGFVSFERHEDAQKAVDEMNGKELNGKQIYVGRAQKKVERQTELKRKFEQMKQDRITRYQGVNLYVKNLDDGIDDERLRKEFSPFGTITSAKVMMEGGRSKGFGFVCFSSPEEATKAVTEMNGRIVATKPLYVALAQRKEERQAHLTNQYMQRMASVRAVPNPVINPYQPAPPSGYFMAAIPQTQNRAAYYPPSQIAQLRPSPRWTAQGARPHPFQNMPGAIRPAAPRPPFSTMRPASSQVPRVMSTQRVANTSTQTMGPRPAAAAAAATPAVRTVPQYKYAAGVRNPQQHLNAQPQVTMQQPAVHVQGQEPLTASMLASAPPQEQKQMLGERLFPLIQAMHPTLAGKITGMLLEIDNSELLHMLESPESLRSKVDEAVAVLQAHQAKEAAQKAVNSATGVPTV
RBBP9 inhibitor – human RBBP9 inhibitors, primary screen, biochemical, fluorescence polarization, FP-Rh probe, HTS. AID 1515, 2009. inhibition, % at 7.94 µM. hit rate 0.2% among 220,000. recombinant RBBP9. Serine hydrolase RBBP9 (Homo sapiens), O75884;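 active means inhibition above the campaign mean of all tested compounds plus 3 SD, cut at about 14% in these data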
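Test system: recombinant human RBBP9; Timing: 30 min then 45 min, 25 °C; Detection: fluorescence polarization; Control set: RBBP9 with DMSO as uninhibited control, no-protein wells as full inhibition; Compound dosing: one concentration, 7.94 µM nominal, 0.794% DMSO; Probe or stimulus: FP-Rh activity-based probe, 375 nM before mixing.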
MLLE-PAM2 inh – inhibitors of PABP1 MLLE–PAM2 peptide binding, primary screen, biochemical, fluorescence polarization, FITC-PAM2, GST-MLLE. hit rate 0.36% among 360,000. Polyadenylate-binding protein 1 (Homo sapiens), P11940. inhibition, % at 20 µM; in the data active means inhibition above about 35%, passing the limit was not always enough
Of the large screens only hits and unclear results are named; the others gave an inactive call. In the library only some 1.6% were active in any assay of this set; here they are far more common. Unless noted, how the calls were made is not given here.

COc1ccc(NS(=O)(=O)c2ccc(Cl)s2)cn1	eIF4H inh inconclusive, PABP FP inh inconclusive, MLLE-PAM2 inh 58.3
CCCCC#Cc1ccccc1COC[B-](F)(F)F	none (no result: eIF4H inh, PABP FP inh, RBBP9 inhibitor, MLLE-PAM2 inh)
O=C(Cn1cc(C(=O)COc2ccccc2)c2ccccc21)NCc1ccco1	eIF4H inh 36
CSCC(C)N1CCC(n2nccc2NC(=O)CCOc2ccccc2)CC1 (stereo not given)	PABP FP inh active (no result: RBBP9 inhibitor)
COc1cccc(CNC(=O)[C@H]2CCCN2C(=O)[C@H]2CCCN2C(=O)c2ccc(OC(F)(F)F)cc2)c1	none (no result: eIF4H inh, PABP FP inh, RBBP9 inhibitor, MLLE-PAM2 inh)
O=C(NN=C1CCN(Cc2ccccc2)CC1)c1cc2ccccc2cc1O	eIF4H inh 96.6, PABP FP inh active
CCN(CC)c1ncccc1C(=O)NCc1cccs1	none
COC(=O)C1=C(C)N(C)C(=NCC2CC2)NC1c1ccccc1C(F)(F)F (stereo not given)	none (no result: eIF4H inh, PABP FP inh, RBBP9 inhibitor, MLLE-PAM2 inh)
O=C1/C(=C/c2ccc(O)c([N+](=O)[O-])c2)SC(=S)N1Cc1ccccc1	eIF4H inh inconclusive
CN(C)S(=O)(=O)c1ccc(Cl)c(C(=O)Nc2nc3ccccc3[nH]2)c1	none
COc1cccc(F)c1C(=O)NC(=O)Nc1ccc2nc(C)oc2c1	PABP FP inh active (no result: TCR-CD3 inh)
Cn1c(=O)c2c(ncn2CC(=O)Nc2cccc(S(=O)(=O)Nc3ccccc3F)c2)n(C)c1=O	MLLE-PAM2 inh 45
CCCC(=O)OC[C@H]1CN(C2CCCC2)S(=O)(=O)c2c(F)cccc2O1	none (no result: eIF4H inh, PABP FP inh, RBBP9 inhibitor, MLLE-PAM2 inh)
CCOc1ccc(NCc2cc3cc(OC)ccc3[nH]c2=O)cc1	eIF4H inh 35, PABP FP inh active
NC(=O)COC(=O)c1ccc(Cl)c(S(=O)(=O)N(Cc2ccccc2)c2ccc(Cl)cc2)c1	none
O=C1CNC(=S)N1CCOc1ccccc1	none
CCOC(=O)CN1C(=O)S/C(=C\c2ccc(-c3ccc(C(=O)O)c(Cl)c3)o2)C1=O	eIF4H inh 52, PABP FP inh active (no result: RBBP9 inhibitor)
CCCCc1c(-c2ccccc2OC)ncn1Cc1ccc(OC)c(Cl)c1	none (no result: eIF4H inh, PABP FP inh, RBBP9 inhibitor, MLLE-PAM2 inh)
O=C(O)c1ccc(CNc2ccccc2C(=O)O)cc1	eIF4H inh 77, PABP FP inh active
O=C(Nc1ccc(F)cc1F)c1noc2c1CCC2	eIF4H inh 85, PABP FP inh active (no result: TCR-CD3 inh)
COC(=O)Cc1nnn2c1[C@H](C)[C@H](c1ccccc1Br)OC[C@@H]2c1ccccc1	none (no result: eIF4H inh, PABP FP inh, RBBP9 inhibitor, MLLE-PAM2 inh)
Cc1nc(S/C(=C/c2ccc(-c3ccc(Cl)cc3)o2)C(=O)O)n[nH]1	none
COC(=O)C1=C(C)N(C)C(=NCc2cccc(C(F)(F)F)c2)NC1c1ccc(F)cc1 (stereo not given)	none (no result: eIF4H inh, PABP FP inh, RBBP9 inhibitor, MLLE-PAM2 inh)
COCCNC(=O)c1ccc(-n2c(SCc3ccncc3)nc3ccccc3c2=O)cc1	eIF4H inh active, PABP FP inh active
C[C@H]1[C@@H]2C[C@@]3(O[C@H](c4ccc(C(F)(F)F)cc4)N=C3C[C@@H]1c1ccccc1)N(Cc1ccncc1)C2=O	none (no result: eIF4H inh, PABP FP inh, RBBP9 inhibitor, MLLE-PAM2 inh)
COC(=O)C1=C(C)N(Cc2cccc(C(F)(F)F)c2)C(=NCc2ccccc2C(F)(F)F)NC1c1cccc(F)c1 (stereo not given)	none (no result: eIF4H inh, PABP FP inh, RBBP9 inhibitor, MLLE-PAM2 inh)
COC(=O)CNC(=O)CN1c2cccc3cccc(c23)S1(=O)=O	eIF4H inh inconclusive, PABP FP inh active
Cc1cccc(C)c1NC(=O)c1cc(-c2ccccn2)nc2ccccc12	eIF4H inh active
COc1ccccc1/C=c1\sc2nc(-c3ccco3)nn2c1=O	eIF4H inh 90.5, PABP FP inh active (no result: TCR-CD3 inh)
COc1ccccc1NC(=O)c1c(NC(=O)CCC(=O)O)sc2c1CCCCC2	none
OCCCCCNc1ncnc2ccccc12	none
Cc1[nH]c2ccccc2c1/C=C/C(=O)c1ccncc1	eIF4H inh 72, PABP FP inh active
